Values joined by “and” are separate entries in the source; they are usually repeats but may differ in a detail not shown here. Equal values may be shown once.
How the values were obtained:
[1] = system: Escherichia coli; assay: Inhibition of growth of methotrexate-sensitive (MB1417) strain of Escherichia coli cells.; assay type: functional
Procedure, shortened: (§1)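 E. coli cultures kept on nutrient agar slants. Inoculum from two serial 24 h, 37 °C transfers in glucose-salts medium with 0.6% vitamin-free acid-hydrolyzed casein, washed twice, then diluted to about 15 cells/mL. Each 10 mL tube held basal medium, 25% glucose solution (1 mL) and inhibitor dissolved in water or 0.04 M HCl, diluted in sterile water. C = molar concentration giving 50% culture inhibition.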

[2] = system: Escherichia coli; assay: Inhibition of growth of methotrexate-resistant (MB1428) strain of Escherichia coli cells.; assay type: functional; procedure, shortened: as §1
[3] = system: Escherichia coli; assay: The compound was evaluated for the inhibition of growth of methotrexate resistant (MB1428) strain of Escherichia coli cells; d=values could not be determined due to solubility problems encountered with these congener; assay type: functional, organism-based
[4] = biological target: T1, Dihydrofolate reductase type 1 (Escherichia coli) (UniProt P00382)
T1 sequence (whole entry): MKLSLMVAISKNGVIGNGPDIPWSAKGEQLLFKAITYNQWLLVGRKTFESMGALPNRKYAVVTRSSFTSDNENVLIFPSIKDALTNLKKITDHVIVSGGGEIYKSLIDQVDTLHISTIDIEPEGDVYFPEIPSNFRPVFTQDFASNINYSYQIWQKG

[5] = system: Escherichia coli; assay: Compound was evaluated for the inhibition of growth of methotrexate resistant (MB1428) strain of Escherichia coli cells; d=values could not be determined due to solubility problems encountered with these congener; assay type: functional, organism-based; procedure, shortened: as §1
[6] = system: Escherichia coli; assay: Inhibition of growth of methotrexate resistant (MB1428) strain of Escherichia coli cells; assay type: functional; procedure, shortened: as §1
[7] = system: Escherichia coli; assay: Inhibition of growth of methotrexate sensitive (MB1417) strain of Escherichia coli cells; assay type: functional; procedure, shortened: as §1
[8] = system: Escherichia coli; assay: Compound was evaluated for the inhibition of growth of methotrexate sensitive (MB1417) strain of Escherichia coli cells; d=values could not be determined due to solubility problems encountered with these congener; assay type: functional, organism-based; procedure, shortened: as §1

`COc1ccc(Cc2cnc(N)nc2N)cc1OC` [DIAVERIDINE] was tested, and the “Log 1/C” value [1] was 6.08 and the “Log 1/C” value [2] was 4.46.

With `CCOc1cc(Cc2cnc(N)nc2N)ccc1OCc1ccccc1` the “Log 1/C” value [3] was “Not detected” and the “Log 1/C” value [1] was 5.04.

In the case of `COCc1cccc(Cc2cnc(N)nc2N)c1`, the “Log 1/C” value [1] is reported as 4.68 and the “Log 1/C” value [2] is reported as 2.98.

With `COCCOc1cccc(Cc2cnc(N)nc2N)c1` the “Log 1/C” value [1] was 4.33 and the “Log 1/C” value [2] was 2.92.

With `CCCCCCOc1cccc(Cc2cnc(N)nc2N)c1` the “Log 1/C” value [1] was 4.81 and the “Log 1/C” value [2] was 4.53.

With `CCCCCCCCCCCCCCOc1cccc(N2C(N)=NC(N)=NC2(C)C)c1` the Log 1/Ki app [4] was 5.85.

With `CC1(C)N=C(N)N=C(N)N1c1cccc(COc2cccc(NC(=N)S)c2)c1` the Log 1/Ki app [4] was 6.17.

For `CCCCCCCCOc1cc(Cc2cnc(N)nc2N)ccc1OC`, the “Log 1/C” value [1] was 4.91 and the “Log 1/C” value [5] was “Not detected”.

With `CC1(C)N=C(N)N=C(N)N1c1cccc(COc2cccc(C#N)c2)c1` the “Log 1/C” value [6] was 3.02, the Log 1/Ki app [4] was 6.05 and the “Log 1/C” value [7] was 2.74.

With `Cc1cccc(OCc2cccc(N3C(N)=NC(N)=NC3(C)C)c2)c1` the “Log 1/C” value [6] was 3.41, the Log 1/Ki app [4] was 6.27 and the “Log 1/C” value [7] was 3.27.

In the case of `CCCCCCCOc1cccc(Cc2cnc(N)nc2N)c1`, the “Log 1/C” value [1] is reported as 4.88 and the “Log 1/C” value [2] is reported as 4.84.

For `COCCOc1c(OC)cc(Cc2cnc(N)nc2N)cc1OC` [TETROXOPRIM], the “Log 1/C” value [1] was 5.83 and the “Log 1/C” value [2] was 4.72.

In the case of `Cc1nc(N)nc(N)c1-c1ccc(Cl)c(Cl)c1` [METOPRINE], the “Log 1/C” value [1] is reported as 4.24 and the “Log 1/C” value [2] is reported as 4.35.

In the case of `Cc1cccc(SCc2cccc(N3C(N)=NC(N)=NC3(C)C)c2)c1`, the “Log 1/C” value [6] is reported as 3.76, the Log 1/Ki app [4] is reported as 6.57 and the “Log 1/C” value [7] is reported as 3.87.

`CCOCc1cccc(N2C(N)=NC(N)=NC2(C)C)c1` showed a Log 1/Ki app [4] of 5.92.

In the case of `CC(=O)Nc1ccc(Cc2cnc(N)nc2N)cc1`, the “Log 1/C” value [1] is reported as 4.08 and the “Log 1/C” value [2] is reported as 3.03.

In the case of `COc1cccc(OCc2cccc(N3C(N)=NC(N)=NC3(C)C)c2)c1`, the “Log 1/C” value [6] is reported as 3.26, the Log 1/Ki app [4] is reported as 6.02 and the “Log 1/C” value [7] is reported as 3.21.

In the case of `Nc1ncc(Cc2ccccc2)c(N)n1`, the “Log 1/C” value [1] is reported as 4.28 and the “Log 1/C” value [2] is reported as 2.92.

In the case of `CC(C)(C)c1cccc(OCc2cccc(N3C(N)=NC(N)=NC3(C)C)c2)c1`, the “Log 1/C” value [6] is reported as 4.19, the Log 1/Ki app [4] is reported as 6.06 and the “Log 1/C” value [7] is reported as 4.1.

In the case of `C=C(C)c1c(OC)cc(Cc2cnc(N)nc2N)cc1OC`, the “Log 1/C” value [1] is reported as 6.63 and the “Log 1/C” value [2] is reported as 5.66.

Work on `CCCCCCCCCCCCOc1cccc(N2C(N)=NC(N)=NC2(C)C)c1` yielded a Log 1/Ki app [4] of 5.88.

In the case of `CCc1nc(N)nc(N)c1-c1ccc(Cl)cc1` [PYRIMETHAMINE], the “Log 1/C” value [1] is reported as 4.21 and the “Log 1/C” value [2] is reported as 3.56.

In the case of `CS(=O)(=O)Oc1cccc(Cc2cnc(N)nc2N)c1`, the “Log 1/C” value [1] is reported as 4.59 and the “Log 1/C” value [2] is reported as 3.35.

For `COCCOc1ccc(Cc2cnc(N)nc2N)cc1`, the “Log 1/C” value [1] was 4.61 and the “Log 1/C” value [2] was 3.11.

With `CC1(C)N=C(N)N=C(N)N1c1cccc(OCc2ccc(Cl)c(Cl)c2)c1` the “Log 1/C” value [6] was 4.01, the Log 1/Ki app [4] was 6.15 and the “Log 1/C” value [7] was 4.13.

For `Nc1ncc(Cc2ccc([N+](=O)[O-])cc2)c(N)n1`, the “Log 1/C” value [1] was 4.53 and the “Log 1/C” value [2] was 3.43.

With `COc1ccc(Cc2cnc(N)nc2N)cc1` the “Log 1/C” value [1] was 5.24 and 4.77 and the “Log 1/C” value [2] was 3.46 and 3.7.

`CC1(C)N=C(N)N=C(N)N1c1ccc(Cl)cc1` [CYCLOGUANIL] was tested, and the “Log 1/C” value [1] was 2.47 and the “Log 1/C” value [2] was 2.5.

In the case of `COc1cc(Cc2cnc(N)nc2N)cc(OC)c1SC` [METIOPRIM], the “Log 1/C” value [1] is reported as 6.97 and the “Log 1/C” value [2] is reported as 5.66.

In the case of `COc1ccc(OC)c(Cc2cnc3nc(N)nc(N)c3c2C)c1` [PIRITREXIM], the “Log 1/C” value [1] is reported as 5.95 and the “Log 1/C” value [2] is reported as 4.56.

`CCCCCCCCOc1cccc(Cc2cnc(N)nc2N)c1` was tested, and the “Log 1/C” value [8] was “Not detected” and the “Log 1/C” value [2] was 4.41.

In the case of `Nc1ncc(Cc2cccc(O)c2)c(N)n1`, the “Log 1/C” value [1] is reported as 4.35 and the “Log 1/C” value [2] is reported as 2.94.

For `Nc1ncc(Cc2cccc(Cl)c2)c(N)n1`, the “Log 1/C” value [1] was 4.92 and the “Log 1/C” value [2] was 3.46.

With `CN(Cc1cnc2nc(N)nc(N)c2n1)c1ccc(C(=O)N[C@@H](CCC(=O)O)C(=O)O)cc1` [METHOTREXATE] the “Log 1/C” value [1] was 3.76 and the “Log 1/C” value [2] was 2.7.

For `CC1(C)N=C(N)N=C(N)N1c1cccc(OCCOc2cccc(C(F)(F)F)c2)c1`, the “Log 1/C” value [1] was 4.01 and the “Log 1/C” value [2] was 4.14.

`Cc1cccc(Cc2cnc(N)nc2N)c1` was tested, and the “Log 1/C” value [1] was 4.91 and the “Log 1/C” value [2] was 3.29.

For `CCCCCCCCOc1c(OC)cc(Cc2cnc(N)nc2N)cc1OC`, the “Log 1/C” value [1] was 5.18 and the “Log 1/C” value [5] was “Not detected”.

For `COc1cc(Cc2cnc(N)nc2N)cc(OC)c1Br` [BRODIMOPRIM], the “Log 1/C” value [1] was 6.67 and the “Log 1/C” value [2] was 5.69.

`CC1(C)N=C(N)N=C(N)N1c1cccc(S(=O)(=O)F)c1` was tested, and the “Log 1/C” value [1] was 2.5 and the “Log 1/C” value [2] was 2.

For `CCCCOc1ccc(Cc2cnc(N)nc2N)cc1`, the “Log 1/C” value [1] was 4.76 and the “Log 1/C” value [2] was 4.01.

For `CCc1cccc(OCc2cccc(N3C(N)=NC(N)=NC3(C)C)c2)c1`, the “Log 1/C” value [6] was 3.98, the Log 1/Ki app [4] was 5.95 and the “Log 1/C” value [7] was 3.67.

In the case of `CCCCCCOc1ccc(Cc2cnc(N)nc2N)cc1`, the “Log 1/C” value [1] is reported as 4.79 and the “Log 1/C” value [2] is reported as 4.55.

For `CN(C)c1ccc(Cc2cnc(N)nc2N)cc1`, the “Log 1/C” value [1] was 4.94 and the “Log 1/C” value [2] was 3.46.

`CCCCOc1cccc(N2C(N)=NC(N)=NC2(C)C)c1` was tested, and the “Log 1/C” value [6] was 3.49 and the “Log 1/C” value [7] was 3.29.

Compound `CC1(C)N=C(N)N=C(N)N1c1cccc(COc2cccc(Cl)c2)c1` has a Log 1/Ki app [4] of 6.01.

With `CC1(C)N=C(N)N=C(N)N1c1cccc(COc2cccc(CO)c2)c1` the “Log 1/C” value [6] was 2.51, the Log 1/Ki app [4] was 6.19 and the “Log 1/C” value [7] was 2.38.

`COc1cc(Cc2cnc(N)nc2N)cc(OC)c1OC` [TRIMETHOPRIM] was tested, and the “Log 1/C” value [1] was 6.61 and the “Log 1/C” value [2] was 5.34.

`CC1(C)N=C(N)N=C(N)N1c1cccc(CSc2ccccc2)c1` was tested, and the “Log 1/C” value [6] was 3.52 and the “Log 1/C” value [7] was 3.39.

`Nc1ncc(Cc2ccc(Br)cc2)c(N)n1` was tested, and the “Log 1/C” value [1] was 5.12 and the “Log 1/C” value [2] was 3.69.

`CC1(C)N=C(N)N=C(N)N1c1cccc(COc2cccc(NC(N)=O)c2)c1` gave a Log 1/Ki app [4] of 5.91.

With `CCCCCCCCCCCOc1cccc(N2C(N)=NC(N)=NC2(C)C)c1` the “Log 1/C” value [6] was 5.5, the Log 1/Ki app [4] was 6.19 and the “Log 1/C” value [7] was 5.5.

`CC1(C)N=C(N)N=C(N)N1c1cccc(OCC23CC4CC(CC(C4)C2)C3)c1` was tested, and the “Log 1/C” value [6] was 4.63 and the “Log 1/C” value [7] was 4.49.

In the case of `COc1cc(Cc2cnc(N)nc2N)cc(OC)c1`, the “Log 1/C” value [1] is reported as 6.08 and the “Log 1/C” value [2] is reported as 4.55.

Reference: ChEMBL document CHEMBL1122876, “Quantitative structure-activity relationship of antifolate inhibition of bacteria cell cultures resistant and sensitive to methotrexate” (1985)
